# HCV core dimer: blocks dimerization of HCV core protein. TR-FRET GST/Flag-core106 dimerization, 1536-well. hit rate 0.33% among 300,000. inhibition, % at 5 µM;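 active = inhibition above the mean of all tested compounds plus 3 SD, set per screening campaign, cut at about 45% in these data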
#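 Assay system: tagged HCV core106 pair (GST and Flag); medium: KF-containing HEPES buffer, pH 7.45, DTT, CHAPS, BSA; also added: Eu donor and XL665 acceptor anti-tag antibodies; dosing: 5 µM single dose; timing: compound-protein-antibody incubation 4 h at 22.5 °C; signal: TR-FRET 671 and 617 nm emission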
# VIM-2 inh: blocks Pseudomonas aeruginosa VIM-2 metallo-beta-lactamase; AID 1527; inhibition, % at 5.6 µM; purified VIM-2, nitrocefin hydrolysis, epi-absorbance fluorescence; hit rate 0.89% among 290,000;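 active = inhibition above the mean of all tested compounds plus 3 SD, cutoff set per screening run, cut at about 7.5% in these data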;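 note: red hydrolysis product quenches plate fluorescence so inhibitors raise well fluorescence; 0% = enzyme with DMSO and 100% = DMSO without enzyme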
# IMP-1 inh-1: blocks Pseudomonas aeruginosa IMP-1 metallo-beta-lactamase | purified IMP-1, nitrocefin hydrolysis, epi-absorbance fluorescence | hit rate 0.45% among 290,000 | inhibition, % at 5.6 µM;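 active = inhibition above the mean plus 3 SD of all compounds in the same screening run, cut at about 4.5% in these data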;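 note: 0% = IMP-1 with DMSO and 100% = DMSO wells lacking enzyme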
#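 Test system: recombinant IMP-1 enzyme, purified / Medium: HEPES buffer pH 7.1 with ZnSO4 and Brij 35 / Doses: single dose, 5.6 µM / Times: 25 °C, 15 min preincubation, 25 min reaction / Detection: Epi-absorbance via hydrolysed-nitrocefin quenching of white-plate fluorescence, 480/530 nm, EDTA stop / Evaluation: percent inhibition from optical density relative to buffer-blank wells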
# SUMO HTRF inh: SUMOylation inhibition; HTRF SUMOylation assay, SAE1/SAE2 + UBC9, in vitro; AID 2006; P63279; inhibition, % at 35 µM; hit rate 0.36% among 290,000; in the data active = inhibition above about 50%, passing the limit was not always enough
# Target sequence (P63279 whole entry, looked up): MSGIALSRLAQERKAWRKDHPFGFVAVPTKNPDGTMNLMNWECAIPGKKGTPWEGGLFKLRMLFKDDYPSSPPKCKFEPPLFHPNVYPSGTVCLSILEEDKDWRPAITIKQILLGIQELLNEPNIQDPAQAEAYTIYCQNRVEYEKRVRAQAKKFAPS
# PHOSPHO1 block: blocks human PHOSPHO1 phosphatase activity | Q8TCT1 | recombinant PHOSPHO1, absorbance phosphatase assay | inhibition, % at 13.3 µM | hit rate 1.1% among 290,000 | AID 1565; in the data active = inhibition above about 60%
# Target sequence (Q8TCT1 whole entry, looked up): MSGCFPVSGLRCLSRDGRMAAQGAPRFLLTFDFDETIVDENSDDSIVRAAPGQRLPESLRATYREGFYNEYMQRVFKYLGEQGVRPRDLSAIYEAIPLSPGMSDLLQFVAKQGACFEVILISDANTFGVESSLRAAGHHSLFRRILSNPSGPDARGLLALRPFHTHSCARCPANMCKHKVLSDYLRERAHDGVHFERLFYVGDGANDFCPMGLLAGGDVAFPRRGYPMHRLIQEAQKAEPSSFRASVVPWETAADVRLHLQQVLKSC
# HCV NS3 hel inh: HCV NS3 helicase inhibition; hit rate 0.56% among 290,000; NS3 helicase DNA unwinding, Cy5 molecular beacon fluorescence; inhibition, % at 10.9 µM; AID 1800;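 active = inhibition above the mean of all tested compounds plus 3 SD, set per campaign, cut at about 35% in these data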;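 note: 0% = DMSO wells and 100% = thioflavine S control wells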
#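 Compound dosing – single dose, 10.9 µM nominal final, DMSO 0.8% final · System – NS3 helicase fragment of HCV · Buffer or medium – MOPS pH 6.5, MgCl2, DTT, Tween20, BSA · Signal – Cy5 beacon fluorescence read at start and 1 h · Also added – annealed dual-labelled DNA beacon duplex, ATP-started · Schedule – 1 h at 25 °C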
# IMP-1 inh-2: blocks IMP-1 metallo-beta-lactamase in VIM-2 selectivity screen. shares compounds with VIM-2 inh. purified IMP-1, nitrocefin hydrolysis, epi-absorbance fluorescence. inhibition, % at 5.6 µM. 1,300 tested, under 10 active. AID 1856; call rule not given here;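 note: 0% = enzyme with vehicle and 100% = vehicle without enzyme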
# VIM-2 FRET inh: inhibits VIM-2 in FRET assay to exclude epi-absorbance artifacts | hit rate 23% among 1,300 | shares compounds with VIM-2 inh | inhibition, % at 5.6 µM | purified VIM-2, CCF2 FRET substrate hydrolysis;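 active = inhibition above the mean of all tested compounds plus 3 SD, cut at about 19% in these data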;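 note: 0% = VIM-2 plus DMSO and 100% = no enzyme wells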
# TEM-1 counter: blocks E. coli TEM-1 beta-lactamase in VIM-2 selectivity screen; shares compounds with VIM-2 inh; Purified TEM-1, nitrocefin hydrolysis, epi-absorbance fluorescence; hit rate 3% among 1,300; inhibition, % at 5.6 µM;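 active = inhibition above that campaign's mean inhibition plus 3 SD, cut at about 0.46% in these data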;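 note: 0% = TEM-1 with DMSO and 100% = TEM-1 with 100 µM potassium clavulanate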
# VIM-2 confirm 2: confirmation of P. aeruginosa VIM-2 metallo-beta-lactamase inhibitors; shares compounds with VIM-2 inh; hit rate 96% among 1,300; inhibition, % at 5.6 µM; AID 2187; purified VIM-2, nitrocefin hydrolysis, epi-absorbance;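 active = inhibition of the VIM-2 beta-lactamase enzyme above about 11% from the earlier first-round screen, limit read from the data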;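 note: 0% = VIM-2 with DMSO and 100% = buffer wells without enzyme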
# The depositor's hits bear a star; x = no result given. In the library only some 3.1% were active in any assay of this set; here they are far more common.
SMILES,HCV core dimer,VIM-2 inh,IMP-1 inh-1,SUMO HTRF inh,PHOSPHO1 block,HCV NS3 hel inh,IMP-1 inh-2,VIM-2 FRET inh,TEM-1 counter,VIM-2 confirm 2
COc1ccc(S(=O)(=O)N2CN3CCN(C3)C2)cc1OC,8.3,-3.1,-4.6,11.5,-6.8,7.3,x,x,x,x
Cc1n[nH]c(=S)n(NC(=O)CC(=O)Nn2c(=S)[nH]nc(C)c2=O)c1=O,1.2,-2.5,-0.8,-88.4,-20.6,5.6,x,x,x,x
O=c1[nH]c(/C=C\c2cccc(F)c2)nc(O)c1[N+](=O)[O-],17.4,-0.1,-4.1,5.9,20.1,31.9,x,x,x,x
Cc1ccc(S(=O)(=O)CCC(=O)Oc2ccc(-c3nnco3)cc2)cc1,-3.3,x,x,x,x,x,x,x,x,x
S=c1[nH]nc(-c2ccccc2)n1C1C=CCCC1 (stereo unspecified),-4.7,14.7*,-3.6,8.8,91.5*,-0.3,-3.2,44.0*,-8.0,25.9*
COc1ccc2nc3cc(Cl)ccc3c(Nc3cc(CN4CCCC4)c(O)c(CN4CCCC4)c3)c2n1,-41.8,20.6*,-5.7,6.2,25.4,-44.1,-5.2,-12.2,-9.8,32.9*
CCOc1ccc2nc(C)cc(Nc3ccc4c(c3)OCCO4)c2c1,-2.3,18.1*,-2.6,24.2,30.5,-13.2,-3.1,-1.2,-4.6,31.2*
Cc1nc(NCCCn2ccnc2)c2ccccc2n1,-1.8,19.9*,-1.5,-17.4,-1.3,-1.8,-3.7,-1.2,-6.1,35.4*
Cc1cc(OCC(=O)NCCCN2CCOCC2)c2c(C)c(C)c(=O)oc2c1,4.0,26.2*,-5.6,26.2,17.4,12.2,-3.9,3.2,-5.8,36.4*
CCCc1cc(=O)oc2c3c(cc(OCC(=O)N4CCC[C@H]4C(=O)O)c12)OC(C)(C)CC3,4.3,45.4*,0.1,43.1,2.7,2.0,-3.0,70.7*,-5.4,50.3*
COC(=O)c1oc2nc(C)cc(C)c2c1N,-1.8,15.3*,3.5,27.4,38.1,9.4,-3.0,-0.1,-5.6,14.1*
S=c1[nH]nc(-c2cccnc2)n1C1CCCCC1,-2.9,16.0*,-5.0,5.4,5.8,4.4,-3.4,44.7*,-8.2,26.2*
O=C(CSc1ccc(Cl)cc1)NNC(=O)c1ccco1,-1.7,-3.8,-3.8,7.1,18.5,3.9,x,x,x,x
Cc1c(C#N)c(=O)oc2ccc3ccccc3c12,8.9,31.4*,-2.5,34.3,11.2,14.1,-4.0,5.4,-8.9,11.1*
c1cncc(-c2nc(NCCCn3ccnc3)c3ccccc3n2)c1,-5.0,32.0*,1.8,2.3,8.6,-1.4,-2.6,-16.3,-6.6,48.9*
CC(C)Oc1cccc(C(=O)NC(=S)Nc2ccc(N3CCN(C)CC3)cc2)c1,4.1,55.7*,0.7,13.0,29.0,-43.1,-3.3,-2.2,-9.3,70.3*
Cc1ccc(N(C(=O)CNC(=O)c2ccco2)C(C(=O)NC2CCCC2)c2cccnc2)c(C)c1 (stereo unspecified),7.1,-0.8,-1.5,8.5,50.8,1.1,x,x,x,x
CSc1cc(C)c(OCC(=O)Nc2ccc(NC(C)=O)cc2)c(C)c1,-2.6,-3.6,-4.3,-21.9,28.8,-1.4,x,x,x,x
O=C1c2cccc3c(N4CCCCC4)ccc(c23)C(=O)N1CCO,-8.5,12.8*,0.7,7.8,1.0,-1.9,0.1,2.3,-4.8,25.3*
CCn1c(SCC(=O)N/N=C/c2c[nH]c3ccccc23)nnc1-c1ccc(C(C)(C)C)cc1,22.2,-4.7,-3.4,-18.1,-4.9,-2.9,x,x,x,x
O=C(c1ccc(N2CCNCC2)cc1)c1cccnc1,1.3,15.8*,-0.7,14.4,-40.9,3.5,-3.7,-1.4,-4.3,43.1*
